Sampled rows, rich in hits. Any-hit rate of the full collection: about 1.2%.
Efflux pump inh: inhibitors of Candida antifungal efflux pumps expressed in yeast; S. cerevisiae Candida pump triplex, Nile Red efflux; inhibition, % at 10 µM; actives 0.44% (n = 330,000);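 active = plate passing quality check with inhibition over a set limit, or well fluorescence over plate mean plus 4 SD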;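 note: Nile Red retained in pooled yeast measured as flow cytometry median fluorescence; higher means more Nile Red kept so more efflux inhibition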
SR-BI DiI-HDL act: enhances SR-BI lipid uptake from DiI-HDL. CHO ldlA[mSR-BI] cells, DiI-HDL uptake fluorescence, 3 h; 100 = double the neutral-control signal. activation, % at 12.5 µM. actives 0.096% (n = 320,000). AID 504775;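 active = mean replicate activation of at least 60% and every replicate at or above 60%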
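system = CHO ldlA[mSR-BI] cells, LDL receptor-null, SR-BI overexpressing | medium = Ham's F12 with 0.5% BSA, HEPES 25 mM, pH 7.4 | probe or stimulus = DiI-HDL 10 µg/mL | compound dosing = single-point compound dose | incubation = compound exposure 3 h, 37 °C | technique = DiI fluorescence, bottom read | read-out = cell-associated DiI fluorescence as measure of HDL uptake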
CaV13 FRET inh: Primary screen for inhibitors of IQ motif and Ca2+-dependent inactivation inhibitor domain binding in CACNA1D, Förster resonance energy transfer in living cells, …; HEK cells, CFP/YFP FRET ICDI-IQ, plate reader, 10 min; percent FRET-ratio fall versus neutral wells; inhibition, % at 12.3 µM; actives 0.098% (n = 340,000); AID 743397;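 active = mean replicate inhibition of at least 30% and at least 1% of replicates passing that level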
SR-BI DiI inh: mouse SR-BI HDL lipid transfer inhibition; inhibition, % at 12.5 µM; actives 0.96% (n = 320,000); Q61009; ldlA[mSR-BI] CHO cells, DiI-HDL uptake fluorescence, 3 h;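 active = mean replicate inhibition of at least 70% and a set share of replicates each scoring 70 or more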
Target sequence (Q61009 whole entry, looked up): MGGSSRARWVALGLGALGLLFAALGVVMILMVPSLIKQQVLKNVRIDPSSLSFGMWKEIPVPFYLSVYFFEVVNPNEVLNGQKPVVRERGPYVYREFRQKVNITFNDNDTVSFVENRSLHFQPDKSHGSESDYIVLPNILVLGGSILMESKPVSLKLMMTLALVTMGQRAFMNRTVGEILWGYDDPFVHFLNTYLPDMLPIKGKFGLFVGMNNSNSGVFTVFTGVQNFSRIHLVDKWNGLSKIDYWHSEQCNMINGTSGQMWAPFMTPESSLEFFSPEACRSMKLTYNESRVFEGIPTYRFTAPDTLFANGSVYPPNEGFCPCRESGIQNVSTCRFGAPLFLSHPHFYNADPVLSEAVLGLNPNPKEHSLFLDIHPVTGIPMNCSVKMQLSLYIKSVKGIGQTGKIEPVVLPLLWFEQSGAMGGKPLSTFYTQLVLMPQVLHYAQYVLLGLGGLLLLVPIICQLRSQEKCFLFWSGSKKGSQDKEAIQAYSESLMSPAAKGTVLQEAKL
FN deposit inh: fibronectin deposition inhibition | AH1F fibroblasts, Alexa488-fibronectin deposition fluorescence, overnight | inhibition, % at 12.6 µM | actives 0.086% (n = 350,000) | AID 743247;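 active = mean inhibition across replicates of 30% or more, regardless of how many single replicates reach that level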
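Assay system: AH1F fibroblasts assembling fluorescent fibronectin matrix; Amount: 10000 AH1F cells per well; Buffer or medium: DMEM, 2% serum; Probe or stimulus: Alexa488-fibronectin, 24 nM final in well; Doses: single compound dose, delivered by pin transfer; Incubation: 1 h adhesion, overnight exposure; Measured by: fluorescence 485/525 nm; Read-out: fibronectin deposition inhibition.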
Cmpd fluor yeast: counter-screen for efflux pump inhibitors: compound fluorescence. shares compounds with Efflux pump inh. S. cerevisiae AD/pABC3, flow cytometry. fluorescence ratio to DMSO, % at 10 µM. actives 4% (n = 1,700);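 active = fluorescence ratio to DMSO above its plate's cutoff, the plate mean ratio plus 5 SD, cut at about 210% in these data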;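 note: unstained yeast with no Nile Red so the signal is compound autofluorescence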
CaMdr1 efflux inh: inhibitors of Candida albicans Mdr1 efflux pump | shares compounds with Efflux pump inh | S. cerevisiae AD/CaMDR1, Nile Red efflux, flow cytometry | inhibition, % at 10 µM | actives 1% (n = 1,700); in the data active = inhibition above about 26%;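 note: higher means more Nile Red retained so more efflux inhibition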
CaCdr2 efflux inh: blocks the Candida albicans Cdr2 efflux pump in yeast; shares compounds with Efflux pump inh; S. cerevisiae AD/CaCDR2, Nile Red retention, flow cytometry; Nile Red retention ratio vs DMSO, % at 10 µM; actives 4% (n = 1,700); in the data active = Nile Red retention ratio vs DMSO above about 190%;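 note: higher ratio means more blocking of Cdr2 efflux of the dye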
Cdr1 pump inh: blocks the Candida albicans Cdr1 efflux pump in yeast. inhibition, % at 10 µM. actives 1% (n = 1,700). shares compounds with Efflux pump inh. S. cerevisiae AD/CaCDR1, Nile Red efflux, flow cytometry;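 active = inhibition above the screen-wide mean plus twice its standard deviation, cut at about 32% in these data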
A number is an active result.

`Cc1ccccc1OCC(=O)Nc1nnc(-c2ccco2)s1` gave Efflux pump inh inactive, SR-BI DiI-HDL act inactive, CaV13 FRET inh inactive, SR-BI DiI inh inactive, FN deposit inh inactive, Cmpd fluor yeast inactive, CaMdr1 efflux inh inactive, CaCdr2 efflux inh inactive and Cdr1 pump inh inactive.
`O=C(Nc1nccs1)c1cc(-c2ccccc2)nc2ccccc12` gave Efflux pump inh 11, SR-BI DiI-HDL act inactive, CaV13 FRET inh inactive, SR-BI DiI inh inactive, FN deposit inh inactive, Cmpd fluor yeast inactive, CaMdr1 efflux inh inactive, CaCdr2 efflux inh inactive and Cdr1 pump inh inactive.
For O=[N+]([O-])c1cccc(-c2nc(-c3ccccc3)c(-c3cccs3)[nH]2)c1 the results were Efflux pump inh inactive and CaV13 FRET inh inactive.
`COc1ccccc1S(=O)(=O)N[C@@H]1CC[C@H](CCNC(=O)C2CC2)O[C@H]1CO` gave FN deposit inh inactive.
`CC[N+](C)(C)CC/C=C1/c2ccccc2Sc2ccc(Cl)cc21` gave Efflux pump inh inactive, CaV13 FRET inh inactive, FN deposit inh inactive, Cmpd fluor yeast inactive, CaMdr1 efflux inh inactive, CaCdr2 efflux inh inactive and Cdr1 pump inh inactive.
`O=C(Oc1c(-c2ccccc2)c(=O)n2c3c(cccc13)CC2)c1cccc([N+](=O)[O-])c1` gave Efflux pump inh 0.6, SR-BI DiI-HDL act inactive, CaV13 FRET inh inactive, SR-BI DiI inh inactive, FN deposit inh inactive, Cmpd fluor yeast inactive, CaMdr1 efflux inh inactive, CaCdr2 efflux inh inactive and Cdr1 pump inh inactive.
O=C(C1CCN(c2ncnc3c2nc2n3CCCCC2)CC1)N1CCN(c2ccccc2F)CC1 was read as Efflux pump inh inactive, SR-BI DiI-HDL act inactive, CaV13 FRET inh inactive, SR-BI DiI inh inactive and FN deposit inh inactive.
`CCCCCCCCCCC[N+](C)(C)CC/C=C1/c2ccccc2Sc2ccc(Cl)cc21` gave Efflux pump inh 1.8, SR-BI DiI-HDL act inactive, SR-BI DiI inh inactive, Cmpd fluor yeast inactive, CaMdr1 efflux inh inactive, CaCdr2 efflux inh 259.7 and Cdr1 pump inh inactive.
`Cc1ccc(NC(=S)NCc2cccn2C)cc1` gave Efflux pump inh 1.2, SR-BI DiI-HDL act inactive, CaV13 FRET inh inactive, SR-BI DiI inh inactive, FN deposit inh inactive, Cmpd fluor yeast inactive, CaMdr1 efflux inh inactive, CaCdr2 efflux inh inactive and Cdr1 pump inh inactive.
`O=S(=O)(Nc1ccc(-c2nc3cccnc3s2)cc1)c1cccs1` gave Efflux pump inh inactive, SR-BI DiI-HDL act inactive, CaV13 FRET inh inactive, SR-BI DiI inh inactive and FN deposit inh inactive.
N#CCC(=O)N/N=C/c1cc([N+](=O)[O-])ccc1N1CCCC1 was read as Efflux pump inh inactive, SR-BI DiI-HDL act inactive, CaV13 FRET inh inactive, SR-BI DiI inh inactive and FN deposit inh inactive.
`COc1cc(/C=C/C(=O)N2CC(C)OC(C)C2)cc(OC)c1OC` (configuration not stated) gave Efflux pump inh inactive, SR-BI DiI-HDL act inactive, CaV13 FRET inh inactive, SR-BI DiI inh inactive and FN deposit inh inactive.
For COc1cc(/C(C#N)=C/c2cccc3ccccc23)c([N+](=O)[O-])cc1OC the results were Efflux pump inh 5.5, SR-BI DiI-HDL act inactive, CaV13 FRET inh inactive, SR-BI DiI inh inactive, FN deposit inh inactive, Cmpd fluor yeast inactive, CaMdr1 efflux inh inactive, CaCdr2 efflux inh inactive and Cdr1 pump inh inactive.
`COc1cccc(NC(=O)C[C@H]2CC[C@@H]3[C@H](COc4ccc(NC(=O)C5CCCC5)cc4C(=O)N3C)O2)c1` gave FN deposit inh inactive.
CC(C)=CCc1cc(-c2oc3cc(O)cc(O)c3c(=O)c2O)ccc1O was read as Efflux pump inh inactive, SR-BI DiI-HDL act inactive and SR-BI DiI inh inactive.
For Cc1c(C(=O)Nc2ccc3nc(N4CCOCC4)sc3c2)oc2ccccc12 the results were Efflux pump inh 0.8, SR-BI DiI-HDL act inactive, CaV13 FRET inh inactive, SR-BI DiI inh inactive, Cmpd fluor yeast inactive, CaMdr1 efflux inh inactive, CaCdr2 efflux inh inactive and Cdr1 pump inh inactive.
`CNC(=O)C[C@@H]1CC[C@@H]2[C@@H](COc3ccc(NC(=O)c4cccc(OC)c4)cc3C(=O)N2C)O1` gave FN deposit inh inactive.
Screening COc1ccc(-c2cc(C(=O)Nc3cc(S(=O)(=O)N4CCOCC4)ccc3N3CCOCC3)c3ccccc3n2)cc1 returned Efflux pump inh 0.8, SR-BI DiI-HDL act inactive, CaV13 FRET inh inactive, SR-BI DiI inh inactive, Cmpd fluor yeast inactive, CaMdr1 efflux inh inactive, CaCdr2 efflux inh inactive and Cdr1 pump inh inactive.
For C[C@@H]1CN(C)C(=O)Cc2cc(N(C)C)ccc2O[C@H]1CN(C)C(=O)OC(C)(C)C the results were FN deposit inh inactive.
`CCCCCCCCCC[N+](C)(C)CC/C=C1/c2ccccc2Sc2ccc(Cl)cc21` gave Efflux pump inh 1.8, SR-BI DiI-HDL act inactive, SR-BI DiI inh inactive, Cmpd fluor yeast inactive, CaMdr1 efflux inh inactive, CaCdr2 efflux inh inactive and Cdr1 pump inh inactive.
O=C(Oc1c(-c2ccccc2)c(=O)n2c3c(cccc13)CC2)c1ccc(F)cc1 was read as Efflux pump inh 0.6, SR-BI DiI-HDL act inactive, CaV13 FRET inh inactive, SR-BI DiI inh inactive, FN deposit inh inactive, Cmpd fluor yeast inactive, CaMdr1 efflux inh inactive, CaCdr2 efflux inh inactive and Cdr1 pump inh inactive.
O=C(Oc1c(-c2ccccc2)c(=O)n2c3c(cccc13)CC2)c1ccccc1 was read as Efflux pump inh inactive, CaV13 FRET inh inactive, FN deposit inh inactive, Cmpd fluor yeast inactive, CaMdr1 efflux inh inactive, CaCdr2 efflux inh inactive and Cdr1 pump inh inactive.
Screening CCOCCCn1c(=N)c(C(N)=S)cc2c(=O)n3cccc(C)c3nc21 returned Efflux pump inh inactive, SR-BI DiI-HDL act inactive, SR-BI DiI inh inactive and FN deposit inh inactive.
`COc1ccc(CCN2CC(C(=O)NCc3cccc4[nH]ccc34)CCC2=O)cc1` (configuration not stated) gave Efflux pump inh inactive, SR-BI DiI-HDL act inactive, CaV13 FRET inh inactive, SR-BI DiI inh inactive and FN deposit inh inactive.
Screening CNC[C@H]1Oc2c(NC(=O)CCC(F)(F)F)cccc2C(=O)N([C@H](C)CO)C[C@@H]1C returned FN deposit inh inactive.
`COc1ccccc1CC(=O)NC(=O)c1ccccc1O` gave Efflux pump inh 3.0, SR-BI DiI-HDL act inactive, CaV13 FRET inh inactive, SR-BI DiI inh inactive, FN deposit inh inactive, Cmpd fluor yeast inactive, CaMdr1 efflux inh inactive, CaCdr2 efflux inh inactive and Cdr1 pump inh inactive.
For O=[N+]([O-])c1ccc2c(c1Nc1ccccc1)=NC1(CCCCC1)N=2 the results were Efflux pump inh inactive, SR-BI DiI-HDL act inactive, CaV13 FRET inh inactive, SR-BI DiI inh inactive and FN deposit inh inactive.

Screening data from PubChem BioAssay.
